Measured values: ChEMBL document CHEMBL1143440, “Tetrakis-azaaromatic quaternary ammonium salts: novel subtype-selective antagonists at neuronal nicotinic receptors that mediate nicotine-evoked dopamine release” (Bioorg Med Chem Lett, 2008)

Assays:
Rattus norvegicus = organism: Rattus norvegicus; experiment: Inhibition of nAChR-mediated nicotine-evoked [3H]DA release in superfused rat striatal slices at 100 nM
In short: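 Rat striatal slices, preloaded with [3H]DA, superfused 36 min with or without 100 nM analogue, then 36 min more with 10 μM S(-)-nicotine added. Inhibition expressed as percent of the nicotine-evoked [3H]DA overflow without analogue. At least three independent experiments, each in duplicate.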

[1] = biological target: Neuronal acetylcholine receptor; alpha4/beta2 (Rattus norvegicus) (UniProt P09483+P12390); experiment: Displacement of [3H]nicotine from alpha4beta2 nAChR in rat brain membrane at 100 nM; format: cell membranes
In short: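 Whole rat brain membranes, [3H]nicotine binding at 3 nM radioligand; nonspecific binding defined with 10 μM […]. Analogue tested at a 100 nM probe concentration. Inhibition expressed as percent of radioligand binding without analogue. At least three independent experiments, each in duplicate.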

[2] = Inhibition of nAChR-mediated nicotine-evoked [3H]DA release in superfused rat striatal slices
In short: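 Superfused rat striatal slices, [3H]DA overflow evoked by 10 μM S(-)-nicotine after 36 min analogue pre-exposure, superfusion continued 36 min. Full concentration range 1 nM to 10 μM. IC50 from iterative nonlinear least-squares curve fitting; 4–5 independent experiments, each in duplicate.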

[3] = biological target: Neuronal acetylcholine receptor subunit alpha-7 (Rattus norvegicus) (UniProt Q05941); experiment: Displacement of [3H]methyllycaconitine from alpha7 nAChR in rat brain membrane at 100 nM; format: cell membranes
In short: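 Whole rat brain membranes, [3H]MLA binding at 2.5 nM radioligand; nonspecific binding defined with 10 μM nicotine. Analogue tested at a 100 nM probe concentration. Inhibition expressed as percent of radioligand binding without analogue. At least three independent experiments, each in duplicate.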

[4] = biological target: Neuronal acetylcholine receptor subunit alpha-7 (Rattus norvegicus, UniProt Q05941); experiment: Displacement of [3H]methyllycaconitine from alpha7 nAChR in rat brain membrane; format: cell membranes
Chain of Neuronal acetylcholine receptor subunit alpha-7 (Q05941 whole entry): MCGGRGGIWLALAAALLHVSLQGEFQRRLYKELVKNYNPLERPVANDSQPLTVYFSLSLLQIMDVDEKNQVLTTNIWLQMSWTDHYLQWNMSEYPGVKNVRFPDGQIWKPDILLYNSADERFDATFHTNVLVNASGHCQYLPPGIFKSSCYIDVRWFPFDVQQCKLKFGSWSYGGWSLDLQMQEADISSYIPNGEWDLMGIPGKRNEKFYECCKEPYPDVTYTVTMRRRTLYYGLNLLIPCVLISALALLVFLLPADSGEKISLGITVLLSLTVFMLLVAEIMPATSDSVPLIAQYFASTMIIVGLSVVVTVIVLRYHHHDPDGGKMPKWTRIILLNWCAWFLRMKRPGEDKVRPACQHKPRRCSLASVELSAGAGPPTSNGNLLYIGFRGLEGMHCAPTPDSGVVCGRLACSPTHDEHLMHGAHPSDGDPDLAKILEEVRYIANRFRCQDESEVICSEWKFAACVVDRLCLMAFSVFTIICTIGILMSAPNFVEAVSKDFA

Chain of Neuronal acetylcholine receptor subunit alpha-7 (Rattus norvegicus) (Q05941 whole entry): as above

Compound | inhibition (Rattus norvegicus) [%] | Activity [1] [%] | IC50 [2] [nM] | Activity [3] [%] | Ki [4] [nM]
c1ccc(Cc2ccc[n+](CCCCCc3cc(CCCCC[n+]4cccc(Cc5ccccc5)c4)c(CCCCC[n+]4cccc(Cc5ccccc5)c4)cc3CCCCC[n+]3cccc(Cc4ccccc4)c3)c2)cc1 | 54 | 13 | 28 | 16 | 
Cc1cc[n+](CCCCCc2cc(CCCCC[n+]3ccc(C)cc3)c(CCCCC[n+]3ccc(C)cc3)cc2CCCCC[n+]2ccc(C)cc2)cc1 | 46 | 12 |  | 8 | 
C(#Cc1cc(C#CCCC[n+]2cccc(Cc3ccccc3)c2)c(C#CCCC[n+]2cccc(Cc3ccccc3)c2)cc1C#CCCC[n+]1cccc(Cc2ccccc2)c1)CCC[n+]1cccc(Cc2ccccc2)c1 | 17 | 2.9 |  | 53 | 
Cc1ccc[n+](CCCCCc2cc(CCCCC[n+]3cccc(C)c3)c(CCCCC[n+]3cccc(C)c3)cc2CCCCC[n+]2cccc(C)c2)c1 | 8 | 12 |  | 12 | 
Cc1cc(C)c[n+](CCCC#Cc2cc(C#CCCC[n+]3cc(C)cc(C)c3)c(C#CCCC[n+]3cc(C)cc(C)c3)cc2C#CCCC[n+]2cc(C)cc(C)c2)c1 | 12 | 0 |  | 3.9 | 
c1c(CCCCC[n+]2ccc3c(c2)CCCC3)c(CCCCC[n+]2ccc3c(c2)CCCC3)cc(CCCCC[n+]2ccc3c(c2)CCCC3)c1CCCCC[n+]1ccc2c(c1)CCCC2 | 27 | 0.9 |  | 27 | 
C(#Cc1cc(C#CCCC[n+]2ccc3c(c2)CCCC3)c(C#CCCC[n+]2ccc3c(c2)CCCC3)cc1C#CCCC[n+]1ccc2c(c1)CCCC2)CCC[n+]1ccc2c(c1)CCCC2 | 24 | 9.7 |  | 17 | 
Cc1cc(C)c[n+](CCCCCc2cc(CCCCC[n+]3cc(C)cc(C)c3)c(CCCCC[n+]3cc(C)cc(C)c3)cc2CCCCC[n+]2cc(C)cc(C)c2)c1 | 45 | 3.7 |  | 15 | 
CN1CCC[C@H]1c1ccc[n+](CCCCCc2cc(CCCCC[n+]3cccc([C@@H]4CCCN4C)c3)c(CCCCC[n+]3cccc([C@@H]4CCCN4C)c3)cc2CCCCC[n+]2cccc([C@@H]3CCCN3C)c2)c1 | 43 | 7.4 |  | 26 | 
Cc1cc[n+](CCCC#Cc2cc(C#CCCC[n+]3ccc(C)c(C)c3)c(C#CCCC[n+]3ccc(C)c(C)c3)cc2C#CCCC[n+]2ccc(C)c(C)c2)cc1C | 17 | 9.8 |  | 0.6 | 
CN1CCC[C@H]1c1ccc[n+](CCCC#Cc2cc(C#CCCC[n+]3cccc([C@@H]4CCCN4C)c3)c(C#CCCC[n+]3cccc([C@@H]4CCCN4C)c3)cc2C#CCCC[n+]2cccc([C@@H]3CCCN3C)c2)c1 | 31 | 38 |  | 15 | 
OCCCc1ccc[n+](CCCC#Cc2cc(C#CCCC[n+]3cccc(CCCO)c3)c(C#CCCC[n+]3cccc(CCCO)c3)cc2C#CCCC[n+]2cccc(CCCO)c2)c1 | 41 | 0 |  | 5.7 | 
c1ccc(-c2ccc[n+](CCCCCc3cc(CCCCC[n+]4cccc(-c5ccccc5)c4)c(CCCCC[n+]4cccc(-c5ccccc5)c4)cc3CCCCC[n+]3cccc(-c4ccccc4)c3)c2)cc1 | 19 | 6.6 |  | 33 | 
Cc1ccc[n+](CCCC#Cc2cc(C#CCCC[n+]3cccc(C)c3)c(C#CCCC[n+]3cccc(C)c3)cc2C#CCCC[n+]2cccc(C)c2)c1 | 16 | 11 |  | 18 | 
Cc1cc[n+](CCCCCc2cc(CCCCC[n+]3ccc(C)c(C)c3)c(CCCCC[n+]3ccc(C)c(C)c3)cc2CCCCC[n+]2ccc(C)c(C)c2)cc1C | 36 | 0.5 |  | 18 | 
C(#Cc1cc(C#CCCC[n+]2cccc(-c3ccccc3)c2)c(C#CCCC[n+]2cccc(-c3ccccc3)c2)cc1C#CCCC[n+]1cccc(-c2ccccc2)c1)CCC[n+]1cccc(-c2ccccc2)c1 | 37 | 0.3 |  | 53 | 
Cc1cc[n+](CCCC#Cc2cc(C#CCCC[n+]3ccc(C)cc3)c(C#CCCC[n+]3ccc(C)cc3)cc2C#CCCC[n+]2ccc(C)cc2)cc1 | 35 | 24 |  | 3 | 
C(#Cc1cc(C#CCCC[n+]2ccc3ccccc3c2)c(C#CCCC[n+]2ccc3ccccc3c2)cc1C#CCCC[n+]1ccc2ccccc2c1)CCC[n+]1ccc2ccccc2c1 | 39 | 0 |  | 4.9 | 
Cc1ccc[n+](CCCC#Cc2cc(C#CCCC[n+]3cccc(C)c3)cc(C#CCCC[n+]3cccc(C)c3)c2)c1 | 40 | 10 | 0.2 | 0 | 
c1ccc2c[n+](CCCCCc3cc(CCCCC[n+]4ccc5ccccc5c4)c(CCCCC[n+]4ccc5ccccc5c4)cc3CCCCC[n+]3ccc4ccccc4c3)ccc2c1 | 63 | 6.5 | 56 | 24 | 
Cc1ccc[n+](CCCCCCCCCCCC[n+]2cccc(C)c2)c1 |  |  | 2 |  | > 100000
OCCCc1ccc[n+](CCCCCc2cc(CCCCC[n+]3cccc(CCCO)c3)c(CCCCC[n+]3cccc(CCCO)c3)cc2CCCCC[n+]2cccc(CCCO)c2)c1 | 64 | 9.6 | 3.38 | 20 | 
